From PubChem BioAssay
b-catenin transl – beta-catenin nuclear translocation modulation; 190,000 tested, 0.3% active; HeLa beta-catenin nuclear translocation, immunofluorescence imaging; nuclear translocation activity, % at 5 µM;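 active = nuclear translocation activity above 50% at 5 µM, with a well cell count of 50 or more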;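 note: per-cell ratio of nuclear to cytoplasmic median beta-catenin stain intensity; plate controls were DMSO negative control for no effect and GSK-3 inhibitor IX positive control for full effect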
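Test system: human HeLa cells, native beta-catenin. Compound dosing: 5 µM primary single dose, 0.1% DMSO, 0.02–20 µM confirmation series. Incubation: compound exposure 24 h at 37°C. Detection: beta-catenin immunostaining with DAPI counterstain, 20x imaging, 6 fields/well. Read-out basis: Nuclear/cytoplasmic beta-catenin signal ratio, % activation.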
Rad51 HR inh – blocks human Rad51 in homologous recombination; Q06609; hRad51 DNA strand exchange, fluorescence dequenching; inhibition, % at 10 µM; 200,000 tested, 0.085% active;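 active = inhibition above 40% at the single screening dose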;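 note: 0% = DMSO control wells and 100% = blanks with heterologous ssDNA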
Target sequence (Q06609 whole entry, looked up): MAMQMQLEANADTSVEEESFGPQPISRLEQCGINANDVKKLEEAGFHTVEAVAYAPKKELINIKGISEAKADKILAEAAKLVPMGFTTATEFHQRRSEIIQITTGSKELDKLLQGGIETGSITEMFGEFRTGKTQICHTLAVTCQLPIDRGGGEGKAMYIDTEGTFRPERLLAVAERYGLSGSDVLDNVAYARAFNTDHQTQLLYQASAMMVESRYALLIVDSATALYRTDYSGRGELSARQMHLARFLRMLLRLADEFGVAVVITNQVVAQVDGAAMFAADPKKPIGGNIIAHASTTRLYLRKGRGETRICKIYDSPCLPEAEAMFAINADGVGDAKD
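Material: Human Rad51 nucleoprotein filaments preassembled on unlabelled ssDNA | Also added: Labelled 47-mer dsDNA for strand exchange | Dosing: Single dose, 10 µM final compound | Schedule: 30-min compound preincubation and 15-min exchange, both room temperature | Technique: Fluorescence dequenching at 485/520 nm | Measure: Percent inhibition relative to plate controls and blanks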
Dynein cargo inh – blocks dynein driven cargo transport along microtubules; 3617.4 mouse cells, GR-EGFP nuclear translocation imaging; test concentration mostly 20 µM; stimulated with dexamethasone, 1 µM; stronger effect = lower value; 220,000 tested, 0.47% active; AID 1381; z-score, hits read low;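 active = plate z-score of nuclear minus cytoplasmic receptor signal below a set negative limit, without overly bright fluorescence or cell loss, cut at about -3.5 in these data, passing the limit was not always enough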;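 note: z-score of nuclear minus cytoplasmic ring GR-EGFP intensity difference per well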
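Buffer or medium: tet-free, stripped-serum medium; reagent: dexamethasone at 1.0 µM final, 30 min; incubation: 48 h induction, 1 h compound, 30 min dex at 37 °C; measured by: formaldehyde fixation, Hoechst nuclear stain, 10x automated fluorescence imaging; read-out: nuclear-to-cytoplasmic GR-EGFP distribution per well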
MT stabilizer – microtubule stabilizers in HeLa cells; HeLa tubulin immunostaining HCS, 24 h; share of cells brighter than vehicle mean+2SD; % tubulin-high responders, % at 10 µM; 200,000 tested, 0.83% active;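 active = plate Z-score above 3 for both tubulin-high and condensed-nucleus cell shares, with cell loss under 80%, at 10 µM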;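 note: anti alpha tubulin signal scored within the nucleus-defined area of each cell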
Tb hexokinase – T. brucei hexokinase 1 inhibition; recombinant TbHK1, G6PDH-coupled NADH A340; inhibition, % at 10 µM; 220,000 tested, 0.11% active; AID 1430;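 active = inhibition of 50% or more in the single-dose primary screen; inactive = inhibition below 50%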
G6PDH ctr – inhibits Leuconostoc G6PDH, counter-screen for TbHK1 inhibitors | AID 2516 | 210 tested, 7% active | purified G6PDH, NADH absorbance, 1 h | shares compounds with Tb hexokinase | inhibition, % at 10 µM;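 active = at least 50% inhibition in the glucose-6-phosphate dehydrogenase coupled counterscreen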
TbHK1 rescreen – confirmation of Trypanosoma brucei hexokinase 1 inhibitors; shares compounds with Tb hexokinase; recombinant TbHK1, G6PDH-coupled NADH A340 absorbance; inhibition, % at 10 µM; 210 tested, 10% active;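 active = inhibition of at least 50% in both of the two screening runs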;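 note: 0% and 100% set by the maximum and minimum signal control wells on each plate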
* marks the source's active call; other numbers are inactive results; ? = inconclusive; · = no result shown. In the library only some 1.5% were active in any assay of this set; here they are far more common.

SMILES | b-catenin transl | Rad51 HR inh | Dynein cargo inh | MT stabilizer | Tb hexokinase | G6PDH ctr | TbHK1 rescreen
CCc1cc2cc(C(=O)Nc3ccc(C)cc3)sc2s1 | 4 | 2 | 1.9 | 5 | 1 | · | ·
COc1cc(OC)cc(C(=O)NC2CCN(CC(=O)Nc3cccc4ccccc34)CC2)c1 | · | 1 | -0.086 | 5 | 53* | -39 | -8
CCn1c(SCC(=O)Nc2nccs2)nnc1-c1ccc(S(=O)(=O)N2CCCCCC2)cc1 | -2 | -8 | 0.15 | 1 | -8 | · | ·
CCCOc1ccc(C(CC(=O)O)NC(=O)C23CC4CC(CC(C4)C2)C3)cc1 (stereo unspecified) | -1 | 0 | -0.46 | 3 | 60* | -30 | 2
CSc1nc(SC(C)C(=O)O)c2c3c(sc2n1)COC(C)(C)C3 (stereo unspecified) | 0 | -5 | 0.44 | · | -16 | · | ·
COC(=O)C1C(c2ccccc2)C(C(=O)N2CCN(C)CC2)C1c1ccccc1 (stereo unspecified) | -2 | -4 | 0.79 | 4 | 53* | -10 | -14
O=C(CSc1n[nH]c(-c2ccccc2O)n1)N1CCCc2ccccc21 | -1 | -1 | -0.67 | 48* | 64* | -4 | -1
CN(C)c1ccc2nc3ccc(=[N+](C)C)cc-3sc2c1 | 0 | 22 | -1.9 | 4 | 75* | 128* | 77*
OCC1N=C(c2ccccn2)OC1c1ccccc1 (stereo unspecified) | -3 | 3 | -0.087 | 4 | 56* | 0 | 0
Cc1cc(C)c2c(=O)n(CC(=O)Nc3ccc(Br)c(C)c3)sc2n1 | 1 | · | -0.83 | · | 51* | -6 | 42
CCOC(=O)C1CCCN(c2c(NCCCN3CCCC(C)C3)c(=O)c2=O)C1 (stereo unspecified) | · | -3 | 0.33 | 3 | 3 | · | ·
O=[N+]([O-])c1ccc(Sc2nnnn2-c2ccccc2)c(Cl)c1 | · | -2 | -0.33 | 3 | -1 | · | ·
Cc1cc2oc(=O)cc(CN3CCc4ccccc43)c2cc1Cl | -5 | 6 | -0.32 | 3 | 4 | · | ·
C#CCOCCOCCOCCNc1nc(N2CCN(C(=O)C(Cc3cc4ccccc4[nH]3)n3cc(C(N)Cc4ccc(O)cc4)nn3)CC2)nc(N2CCN(C(=O)C(Cc3cc4ccccc4[nH]3)n3cc(C(N)Cc4ccc(O)cc4)nn3)CC2)n1 (stereo unspecified) | 5 | · | 0.67 | 1 | 53* | 88* | 20
CCCCCCCCCCCNC(=O)c1ccoc1C | -2 | -6 | -2.7 | 3 | 55* | -31 | 86*
CCOC(=O)CNC(=O)CSc1nnc(-c2ccco2)n1N | -3 | 3 | 1.3 | 2 | 51* | 1 | 8
CC(NC(=O)CNC(=O)OCc1ccccc1)C(=O)N1CC(O)CC1C(=O)OCc1ccccc1 (stereo unspecified) | 1 | -10 | -1.1 | 5 | 51* | -10 | -1
O=C(NNC(=S)Nc1ccc(F)cc1)c1ccccc1OC(F)F | 0 | 8 | -0.22 | 2 | -8 | · | ·
CCCCOC(=O)Cn1cnc2ccc(Br)cc2c1=O | -1 | 1 | 2.1 | 4 | 59* | -9 | 3
CCOC(=O)Cc1csc(SCn2nnc3ccccc3c2=O)n1 | -1 | -2 | -0.48 | 2 | -5 | · | ·
Cc1ccc(N=Nc2ccc(O)c3ncccc23)cc1 | -4 | 4 | -0.46 | 3 | 81* | -20 | 0
C=CCN1C(=O)CN=C1Nc1ccc(OC)cc1OC | 1 | -1 | -0.28 | 1 | -1 | · | ·
Cc1cc(=O)[nH]c2ccccc12 | 4 | -2 | -0.51 | 3 | -3 | · | ·
c1ccc(-c2cnc(-c3ccccc3)nc2)cc1 | -2 | -1 | -0.75 | 3 | 59* | -32 | -23
COc1ccc(C=C2C(=O)c3ccccc3C2=O)cc1O | -1 | 0 | -0.56 | 5 | -8 | · | ·
O=c1c(O)cccc2cc(O)c(O)c(O)c12 | 0 | 6 | -0.55 | · | 70* | -8 | ?
O=C(NC1CC2CCCC(C1)N2C(=O)NC1CCCCC1)c1ccc(F)cc1 (stereo unspecified) | 2 | 3 | -0.034 | 5 | 65* | -8 | -3
